According to publication PMC7808142 (ACS Omega, 2020):

Key:
[1] = Pharmacokinetics in rats after intravenous and oral administration; assay type: in vivo, Sprague-Dawley rats; details: rat; for AUC(0-inf) / AUC(0-t) / C0 / MRT last / Vd / clearance / half-life / Cmax / bioavailability / Tmax: male, Sprague-Dawley, plasma; for half-life: t1/2, rat; for half-life / Tmax / AUCextr / t1/2: n = 3
Outline: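 Male SD rats (220–250 g), fasted 12 h, with jugular vein cannulae placed 2 days earlier under pentobarbital. Groups of 3 received 5 mg/kg iv (2 mg/mL with 30% HP-β-CD) or 100 mg/kg po (10 mg/mL suspension in 0.5% CMC-Na). Plasma (50 μL) was mixed with terfenadine internal standard and analysed by MRM LC-MS/MS (calibration 1.00–1000 ng/mL). Parameters are mean ± SD.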

[2] = Stability in rat plasma under different storage conditions; assay type: in vitro ADME; details: n = 5
[3] = autosampler for 24 h (4 °C), spiked 2.00 ng/mL
[4] = autosampler for 24 h (4 °C), spiked 50.0 ng/mL
[5] = autosampler for 24 h (4 °C), spiked 800 ng/mL
[6] = long-term (30 days at -80 °C), spiked 2.00 ng/mL
[7] = long-term (30 days at -80 °C), spiked 50.0 ng/mL
[8] = long-term (30 days at -80 °C), spiked 800 ng/mL
[9] = three freeze/thaw cycles, spiked 2.00 ng/mL
[10] = three freeze/thaw cycles, spiked 50.0 ng/mL
[11] = three freeze/thaw cycles, spiked 800 ng/mL

SMILES | AUC(0-inf) ([1]; iv, 5 mg/kg) | AUC(0-t) ([1]; iv, 5 mg/kg) | C0 ([1]; iv, 5 mg/kg) | MRT last ([1]; iv, 5 mg/kg) | Vd ([1]; iv, 5 mg/kg) | clearance ([1]; iv, 5 mg/kg) | half-life ([1]; iv, 5 mg/kg, i.v. 5 mg/kg) | AUC(0-inf) ([1]; po, 100 mg/kg) | AUC(0-t) ([1]; po, 100 mg/kg) | Cmax ([1]; po, 100 mg/kg) | MRT last ([1]; po, 100 mg/kg) | bioavailability ([1]; po, 100 mg/kg) | Tmax ([1]; po, 100 mg/kg, p.o. 100 mg/kg) | half-life ([1]; po, 100 mg/kg, p.o. 100 mg/kg) | time after which the compound could not be detected in blood ([1]; i.v. 5 mg/kg) | AUCextr ([1]; i.v. 5 mg/kg) | t1/2 ([1]; i.v. 5 mg/kg, 5 mg/kg) | time until which the compound was detectable in plasma (above LLOQ) ([1]; p.o. 100 mg/kg) | AUCextr ([1]; p.o. 100 mg/kg) | stability, measured concentration [2, 3] | further results
C[C@@H]1CC[C@H]2[C@@H](C)C(=O)O[C@@H]3O[C@@]4(C)CC[C@@H]1[C@]32OO4 [artemisinin, Artemisinin] | 130 ± 39.1 ng·h/mL | 129 ± 38.9 ng·h/mL | 700 ± 166 ng/mL | 0.408 ± 0.066 h | 45.1 ± 12.3 L/kg | 674 ± 174 mL/min/kg | 0.77 ± 0.06 h | 318 ± 21.6 ng·h/mL | 309 ± 22.3 ng·h/mL | 65.1 ± 10.4 ng/mL | 3.46 ± 0.249 h | 12.2 ± 0.832% | 1.33 ± 0.58 h | 2.22 ± 0.25 h | 4 h | 0.967 ± 0.110% | 0.773 ± 0.0598 h | 12 h | 2.89 ± 0.999% | 1.91 ± 0.02 ng/mL | stability, accuracy (%, RE) [2, 3]: 95.7%; stability, accuracy (%, RE) [2, 4]: 91.0%; stability, measured concentration [2, 4]: 45.5 ± 0.66 ng/mL; stability, accuracy (%, RE) [2, 5]: 97.1%; stability, measured concentration [2, 5]: 777 ± 6.68 ng/mL; stability, accuracy (%, RE) [2, 6]: 97.3%; stability, measured concentration [2, 6]: 1.95 ± 0.02 ng/mL; stability, accuracy (%, RE) [2, 7]: 91.3%; stability, measured concentration [2, 7]: 45.7 ± 1.46 ng/mL; stability, accuracy (%, RE) [2, 8]: 95.2%; stability, measured concentration [2, 8]: 762 ± 9.29 ng/mL; stability, accuracy (%, RE) [2, 9]: 95.2%; stability, measured concentration [2, 9]: 1.90 ± 0.02 ng/mL; stability, accuracy (%, RE) [2, 10]: 95.2%; stability, measured concentration [2, 10]: 47.6 ± 0.52 ng/mL; stability, accuracy (%, RE) [2, 11]: 96.3%; stability, measured concentration [2, 11]: 770 ± 9.11 ng/mL
C[C@@H]1CC[C@H]2[C@@H](C)C(=O)O[C@@H]3O[C@@]4(C)CC[C@@H]1[C@]32O4 [deoxyartemisinin, Deoxyartemisinin] | 222 ± 47.1 ng·h/mL | 219 ± 46.1 ng·h/mL | 1070 ± 173 ng/mL | 0.671 ± 0.183 h | 48.3 ± 8 L/kg | 385 ± 74.5 mL/min/kg | 1.12 ± 0.16 h | 71 ± 14.1 ng·h/mL | 67.3 ± 14.2 ng·h/mL | 62.4 ± 31.3 ng/mL | 1.21 ± 0.388 h | 1.6 ± 0.317% | ~0.39 h | 1.12 ± 0.156 h | 8 h | 1.33 ± 0.214% | 1.45 ± 0.059 h | 6 h | 5.33 ± 1.92% | 2.18 ± 0.10 ng/mL | stability, accuracy (%, RE) [2, 4]: 99.0%; stability, measured concentration [2, 4]: 53.9 ± 1.66 ng/mL; stability, accuracy (%, RE) [2, 5]: 99.0%; stability, measured concentration [2, 5]: 782 ± 26.3 ng/mL; stability, accuracy (%, RE) [2, 6]: 101.5%; stability, measured concentration [2, 6]: 2.03 ± 0.07 ng/mL; stability, accuracy (%, RE) [2, 7]: 108.4%; stability, measured concentration [2, 7]: 54.2 ± 1.91 ng/mL; stability, accuracy (%, RE) [2, 8]: 96.0%; stability, measured concentration [2, 8]: 768 ± 50.2 ng/mL; stability, measured concentration [2, 9]: 1.98 ± 0.08 ng/mL; stability, accuracy (%, RE) [2, 10]: 109.1%; stability, measured concentration [2, 10]: 52.3 ± 0.99 ng/mL; stability, accuracy (%, RE) [2, 11]: 109.1%; stability, measured concentration [2, 11]: 774 ± 16.0 ng/mL
